Screens deposited in PubChem by Broad Institute.
The full list was thinned out, with hits kept by preference.
A1 apoptosis 2: A1 inhibitors via caspase activation, primary screen, cell-based, luminescence, HTS, two replicates; MEF A1-2A-BIM cells, caspase-Glo luminescence, 3 h; percent of clofoctol response, DMSO zero; caspase activation, % (test concentration not listed); 24,000 tested, under 10 active; in the data active = caspase activation above about 5.9%; inconclusive = no clear call, values can overlap the other calls; inactive = below about 2.2%
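Material: mouse embryonic fibroblasts co-expressing A1 and BIM (A1-2A-BIM), primed for A1 dependence / Quantity: 2500 cells/well / Buffer or medium: RPMI-1640 growth medium with 10% FBS / Doses: 50 nL compound per well, pinned / Schedule: 3 h compound exposure at 37 °C / Signal: Caspase-Glo luminescence (DEVD substrate) / Measure: Caspase-3/7 activation, seen as rise in luminescence signal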
T cruzi HTS: inhibitors of intracellular Trypanosoma cruzi, primary screen, cell-based, plate reader, single point, set 2; intracellular Trypanosoma cruzi in host cells; activity score (inhibition), % at 5.01 µM; hit rate 4.9% among 22,000; in the data active = activity score above about 55%; inconclusive = no clear call, values can overlap the other calls;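 also: parasites and compound incubated about four days before reading; 0% = median of neutral control wells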
INS-1E rescue: protection of INS-1E cells from cytokine death, primary screen, ATP luminescence, single point; AID 488910, 2010; INS-1E cytokine-induced death, 48 h; normalised: neutral wells 0, positive control 100; protection from cytokine-induced ATP loss, % at 10 µM; hit rate 0.1% among 20,000;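 active = mean replicate protection from cytokine-induced ATP loss at least 50% and at least 75% of replicates each reaching 50%; inconclusive = meets only one of the two criteria, mean or replicate share; inactive = fails both the mean and replicate share criteria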
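Assay system: INS-1E rat insulinoma cells. Amount: 8000 cells per well. Medium: phenol-red-free RPMI with 5% fetal bovine serum. Reagent: IL-1β, TNF-α and IFN-γ cytokine mix. Doses: one compound concentration, pin transfer. Schedule: 48 h co-treatment, 10 min post-lysis read. Detection: CellTiter-Glo luminescence measuring cellular ATP.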
Starred values were filed as active, the others as inactive; u = inconclusive; x = not tested or not shown.

SMILES	A1 apoptosis 2	T cruzi HTS	INS-1E rescue
C[C@H](CO)N1C[C@H](C)[C@H](CN(C)S(=O)(=O)c2ccc(Oc3ccccc3)cc2)OCc2cnnn2CCCC1=O	0	70*	8
C[C@H](CO)N1C[C@H](C)[C@@H](CN(C)CC2CCCCC2)Oc2c(NC(=O)c3nc4ccccc4s3)cccc2C1=O	x	64*	-41
Cc1noc(C)c1S(=O)(=O)Nc1ccc2c(c1)C(=O)N([C@@H](C)CO)C[C@H](C)[C@H](CN(C)Cc1ccc(Cl)c(Cl)c1)O2	0	62*	-12
CC1=C(C/C=N/NC(=O)CCCCCC(=O)NO)C(C)(C)CCC1	1	x	x
COC(=O)c1ccc(/C=N/NC(=O)c2ccc(C(=O)NO)cc2)cc1	-1	x	x
C[C@H](CO)N1C[C@H](C)[C@@H](CN(C)C(=O)Nc2cccc3ccccc23)Oc2c(NC(=O)Nc3ccc(C(F)(F)F)cc3)cccc2C1=O	x	61*	-8
C[C@@H]1CN([C@H](C)CO)C(=O)Cc2cc(NS(=O)(=O)c3ccc(F)cc3)ccc2O[C@H]1CN(C)Cc1ccc(Cl)c(Cl)c1	x	77*	-25
C[C@@H]1CCCCO[C@@H](CN(C)Cc2ccc(Cl)c(Cl)c2)[C@H](C)CN([C@H](C)CO)C(=O)c2cc(NC(=O)Cc3ccccc3)ccc2O1	0	x	x
O=C(N/N=C/c1ccccc1O)c1ccccc1O	x	32	-135
C[C@H]1CN([C@@H](C)CO)C(=O)c2cccc(NC(=O)Nc3ccc(C(F)(F)F)cc3)c2O[C@H]1CN(C)S(=O)(=O)c1cccs1	-1	25	-21
CC(C)(C)OC(=O)N1CCC[C@H]1/C=N/NC(=O)c1cccc(C(=O)NO)c1	x	-11	-1
COCCOC(=O)N1C(=O)[C@@]2(c3cc(C#CC4(O)CCCCCC4)ccc31)[C@H](c1ccc(O)cc1)N1[C@H](c3ccccc3)[C@H](c3ccccc3)OC(=O)[C@H]1[C@@H]2C(N)=O	0	x	x
C[C@H]1CN([C@@H](C)CO)C(=O)c2cccc(NC(=O)NC3CCCCC3)c2O[C@H]1CN(C)Cc1ccc(Oc2ccccc2)cc1	1	27	-32
COc1ccc(NC(=O)Nc2cccc3c2O[C@@H](CN(C)Cc2ccc(C(=O)Nc4ccccc4N)cc2)[C@H](C)CN([C@H](C)CO)C3=O)cc1	x	67*	0
C[C@H](CO)N1C[C@H](C)[C@@H](CN(C)Cc2ccc(Oc3ccccc3)cc2)Oc2c(NC(=O)Nc3ccccc3)cccc2C1=O	-1	78*	-46
C[C@@H]1CN([C@@H](C)CO)C(=O)Cc2cc(NS(=O)(=O)c3ccc(Cl)cc3)ccc2O[C@H]1CN(C)Cc1ccc(Oc2ccccc2)cc1	1	x	x
COc1ccc(S(=O)(=O)Nc2ccc3c(c2)C(=O)N([C@H](C)CO)C[C@@H](C)[C@@H](CN(C)Cc2ccc(Oc4ccccc4)cc2)O3)cc1	x	-12	-14
C[C@H](CO)N1C[C@H](C)[C@H](CN(C)C(=O)NC2CCCCC2)Oc2c(NC(=O)Nc3cccc4ccccc34)cccc2C1=O	1	63*	-35
C[C@H]1CN([C@@H](C)CO)C(=O)c2cccc(NC(=O)c3ccncc3)c2O[C@@H]1CN(C)Cc1ccccc1	x	81*	6
C[C@H](CO)N1C[C@H](C)[C@H](CN(C)Cc2ccccc2)Oc2ncc(-c3cccc(C(F)(F)F)c3)cc2C1=O	0	u	x
C[C@@H]1CN([C@H](C)CO)C(=O)c2cccc(NC(=O)c3nc4ccccc4s3)c2O[C@H]1CN(C)CC1CCCCC1	0	58*	-8
O=C(N/N=C/c1ccccc1Br)c1ccccc1O	-10	-22	4
O=C(N/N=C/c1cc(O)ccc1O)c1ccccn1	-12	10	-7
C[C@H](CO)N1C[C@H](C)[C@H](CN(C)C)Oc2ncc(C#Cc3ccccc3)cc2C1=O	0	78*	x
